Measured values: ChEMBL document CHEMBL4689842, “EUbOPEN Chemogenomics Library wave 1” (2021)

System: HEK-293T
Experiment: Multiplex assay against HEK293T;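 for Population Tubulin-Different-Phenotype (%): share of the cells with healthy nuclei that show this phenotype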
Type: toxicity, cell-based
Details: human
In short: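 Compound was added to live cells that had been stained at seeding with Hoechst33342, BioTracker Green Microtubule Cytoskeleton Dye, MitoTracker Red and Annexin V Alexa Fluor 680, and imaging followed on a CQ1 microscope at 37°C and 5% CO2. CellPathfinder machine-learning gating divided cells into Hoechst high-intensity objects or normal cells, normal cells into healthy, pyknosed or fragmented nuclei, and pyknosed cells into mitotic or apoptotic. Tubulin, mitochondrial-mass and membrane-permeability phenotypes are per cents of healthy-nucleus cells.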

[1] = 12 h, 1 µM, compound concentration 1 uM, replicate 1
[2] = 12 h, 1 µM, compound concentration 1 uM, replicate 2
[3] = 12 h, 10 µM, compound concentration 10 uM, replicate 1
[4] = 12 h, 10 µM, compound concentration 10 uM, replicate 2
[5] = 24 h, 1 µM, compound concentration 1 uM, replicate 1
[6] = 24 h, 1 µM, compound concentration 1 uM, replicate 2
[7] = 24 h, 10 µM, compound concentration 10 uM, replicate 1
[8] = 24 h, 10 µM, compound concentration 10 uM, replicate 2
[9] = 48 h, 1 µM, compound concentration 1 uM, replicate 1
[10] = 48 h, 1 µM, compound concentration 1 uM, replicate 2
[11] = 48 h, 10 µM, compound concentration 10 uM, replicate 1
[12] = 48 h, 10 µM, compound concentration 10 uM, replicate 2

SMILES: Cc1nc(Cc2cccc(C(F)(F)F)c2)sc1-c1ccc(C(N)=O)nc1 [TP-024n]
- Population Apoptotic (%) [1]: 41%
- Population Fragmented Nuclei (%) [1]: 7%
- Population Healthy Nuclei (%) [1]: 53%
- Population Hoechst High Intensity Objects (%) [1]: 14%
- Population Membrane Permeable-Phenotype (%) [1]: 2%
- Population Mitochondria Different-Phenotype (%) [1]: 65%
- Population Mitotic Cells (%) [1]: 58%
- Population Normal (%) [1]: 85%
- Population Pyknosed Nuclei (%) [1]: 39%
- Population Tubulin-Different-Phenotype (%) [1]: 41%
- Total Cell Count [1]: 435
- Population Apoptotic (%) [2]: 10%
- Population Fragmented Nuclei (%) [2]: 2%
- Population Healthy Nuclei (%) [2]: 47%
- Population Hoechst High Intensity Objects (%) [2]: 5%
- Population Membrane Permeable-Phenotype (%) [2]: 9%
- Population Mitochondria Different-Phenotype (%) [2]: 22%
- Population Mitotic Cells (%) [2]: 89%
- Population Normal (%) [2]: 94%
- Population Pyknosed Nuclei (%) [2]: 50%
- Population Tubulin-Different-Phenotype (%) [2]: 26%
- Total Cell Count [2]: 212
- Population Apoptotic (%) [3]: 50%
- Population Fragmented Nuclei (%) [3]: 11%
- Population Healthy Nuclei (%) [3]: 29%
- Population Hoechst High Intensity Objects (%) [3]: 12%
- Population Membrane Permeable-Phenotype (%) [3]: 0%
- Population Mitochondria Different-Phenotype (%) [3]: 91%
- Population Mitotic Cells (%) [3]: 49%
- Population Normal (%) [3]: 87%
- Population Pyknosed Nuclei (%) [3]: 59%
- Population Tubulin-Different-Phenotype (%) [3]: 59%
- Total Cell Count [3]: 316
- Population Apoptotic (%) [4]: 25%
- Population Fragmented Nuclei (%) [4]: 8%
- Population Healthy Nuclei (%) [4]: 25%
- Population Hoechst High Intensity Objects (%) [4]: 9%
- Population Membrane Permeable-Phenotype (%) [4]: 6%
- Population Mitochondria Different-Phenotype (%) [4]: 66%
- Population Mitotic Cells (%) [4]: 75%
- Population Normal (%) [4]: 90%
- Population Pyknosed Nuclei (%) [4]: 65%
- Population Tubulin-Different-Phenotype (%) [4]: 30%
- Total Cell Count [4]: 141
- Population Apoptotic (%) [5]: 49%
- Population Fragmented Nuclei (%) [5]: 9%
- Population Healthy Nuclei (%) [5]: 50%
- Population Hoechst High Intensity Objects (%) [5]: 11%
- Population Membrane Permeable-Phenotype (%) [5]: 2%
- Population Mitochondria Different-Phenotype (%) [5]: 55%
- Population Mitotic Cells (%) [5]: 50%
- Population Normal (%) [5]: 88%
- Population Pyknosed Nuclei (%) [5]: 40%
- Population Tubulin-Different-Phenotype (%) [5]: 28%
- Total Cell Count [5]: 429
- Population Apoptotic (%) [6]: 19%
- Population Fragmented Nuclei (%) [6]: 4%
- Population Healthy Nuclei (%) [6]: 62%
- Population Hoechst High Intensity Objects (%) [6]: 2%
- Population Membrane Permeable-Phenotype (%) [6]: 5%
- Population Mitochondria Different-Phenotype (%) [6]: 24%
- Population Mitotic Cells (%) [6]: 80%
- Population Normal (%) [6]: 97%
- Population Pyknosed Nuclei (%) [6]: 33%
- Population Tubulin-Different-Phenotype (%) [6]: 36%
- Total Cell Count [6]: 239
- Population Apoptotic (%) [7]: 51%
- Population Fragmented Nuclei (%) [7]: 11%
- Population Healthy Nuclei (%) [7]: 31%
- Population Hoechst High Intensity Objects (%) [7]: 17%
- Population Membrane Permeable-Phenotype (%) [7]: 3%
- Population Mitochondria Different-Phenotype (%) [7]: 86%
- Population Mitotic Cells (%) [7]: 48%
- Population Normal (%) [7]: 82%
- Population Pyknosed Nuclei (%) [7]: 57%
- Population Tubulin-Different-Phenotype (%) [7]: 52%
- Total Cell Count [7]: 338
- Population Apoptotic (%) [8]: 36%
- Population Fragmented Nuclei (%) [8]: 10%
- Population Healthy Nuclei (%) [8]: 30%
- Population Hoechst High Intensity Objects (%) [8]: 10%
- Population Membrane Permeable-Phenotype (%) [8]: 2%
- Population Mitochondria Different-Phenotype (%) [8]: 65%
- Population Mitotic Cells (%) [8]: 63%
- Population Normal (%) [8]: 89%
- Population Pyknosed Nuclei (%) [8]: 59%
- Population Tubulin-Different-Phenotype (%) [8]: 50%
- Total Cell Count [8]: 148
- Population Apoptotic (%) [9]: 32%
- Population Fragmented Nuclei (%) [9]: 12%
- Population Healthy Nuclei (%) [9]: 50%
- Population Hoechst High Intensity Objects (%) [9]: 9%
- Population Membrane Permeable-Phenotype (%) [9]: 4%
- Population Mitochondria Different-Phenotype (%) [9]: 25%
- Population Mitotic Cells (%) [9]: 67%
- Population Normal (%) [9]: 90%
- Population Pyknosed Nuclei (%) [9]: 37%
- Population Tubulin-Different-Phenotype (%) [9]: 25%
- Total Cell Count [9]: 594
- Population Apoptotic (%) [10]: 17%
- Population Fragmented Nuclei (%) [10]: 5%
- Population Healthy Nuclei (%) [10]: 80%
- Population Hoechst High Intensity Objects (%) [10]: 2%
- Population Membrane Permeable-Phenotype (%) [10]: 5%
- Population Mitochondria Different-Phenotype (%) [10]: 5%
- Population Mitotic Cells (%) [10]: 82%
- Population Normal (%) [10]: 97%
- Population Pyknosed Nuclei (%) [10]: 13%
- Population Tubulin-Different-Phenotype (%) [10]: 19%
- Total Cell Count [10]: 464
- Population Apoptotic (%) [11]: 53%
- Population Fragmented Nuclei (%) [11]: 18%
- Population Healthy Nuclei (%) [11]: 27%
- Population Hoechst High Intensity Objects (%) [11]: 12%
- Population Membrane Permeable-Phenotype (%) [11]: 2%
- Population Mitochondria Different-Phenotype (%) [11]: 69%
- Population Mitotic Cells (%) [11]: 46%
- Population Normal (%) [11]: 87%
- Population Pyknosed Nuclei (%) [11]: 53%
- Population Tubulin-Different-Phenotype (%) [11]: 42%
- Total Cell Count [11]: 373
- Population Apoptotic (%) [12]: 46%
- Population Fragmented Nuclei (%) [12]: 10%
- Population Healthy Nuclei (%) [12]: 39%
- Population Hoechst High Intensity Objects (%) [12]: 5%
- Population Membrane Permeable-Phenotype (%) [12]: 6%
- Population Mitochondria Different-Phenotype (%) [12]: 54%
- Population Mitotic Cells (%) [12]: 53%
- Population Normal (%) [12]: 94%
- Population Pyknosed Nuclei (%) [12]: 50%
- Population Tubulin-Different-Phenotype (%) [12]: 60%
- Total Cell Count [12]: 164
